Statin myotox sup – suppressors of statin myotoxicity in C2C12 myotubes, primary screen, cell-based, single point, plate reader; rescue of ATP level, % at 7.49 µM; 0.78% of 330,000 active; C2C12 myotubes + simvastatin, ATP luminescence, 48 h; scaled: DMSO 0, geranylgeraniol control 100;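 active = mean ATP rescue above about 67%, or every replicate alone reaching that limit, limit read from the data, passing the limit was not always enough; inconclusive = no clear call, values can overlap the other calls; inactive = mean under the limit and some replicate under it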;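 also: myotubes were challenged with 10 µM simvastatin during compound exposure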
PglD inh – C. jejuni PglD acetyltransferase inhibitors, primary screen, biochemical, DTNB colorimetric, single point; purified PglD enzyme, DTNB colorimetric CoA detection; inhibition, % at 12.5 µM; 0.098% of 360,000 active; in the data active = inhibition above about 16%, passing the limit was not always enough; inconclusive = no clear call, values can overlap the other calls
E-selectin induc – E-selectin induction in HUVECs, primary screen, imaging, HUVEC, immunofluorescence imaging, single point; P16581; normalized: neutral wells 0, TNF-alpha wells 100; activation, % at 7.58 µM; 0.37% of 260,000 active;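 active = mean E-selectin-positive cell signal at least 10% of the positive control, reached in at least 60% of replicates, without over 20% cell loss; inconclusive = no rule given, readout overlaps actives, possibly toxicity-flagged; inactive = the rest, including those meeting only one limit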
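Assay system: HUVEC, human umbilical vein endothelial cells / Amount: 3,000 HUVEC/well / Controls: TNF-alpha positive control, DMSO neutral control / Compound dosing: single concentration / Medium: EGM-2 over gelatin coat / Evaluation: percent E-selectin-positive cells / Signal: immunofluorescence imaging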
DENV2 CPE rescue – inhibitors of DENV2 cytopathic effect, primary screen, cell-based, plate reader, single concentration; DENV2-infected cells, cytopathic effect rescue; CPE inhibition, % at 9.99 µM; 1.7% of 350,000 active; AID 651640, 2012; in the data active = CPE inhibition above about 20%, passing the limit was not always enough; inconclusive = no clear call, values can overlap the other calls; tested in BHK-21 cells
XiGFP reactiv – activators of inactive X chromosome reactivation, primary screen, imaging, XiGFP fibroblasts, GFP high-content imaging, set 2; AID 743238, 2013; activation, % at 7.58 µM; 0.055% of 360,000 active; XiGFP mouse fibroblasts, % GFP-positive cells imaging, 3 d; cells co-treated with 5-aza-dC sensitizer; scaled so ellipticine positive control = 100%;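 active = mean normalized replicate activation at least 10% and every replicate at or above 10%; inconclusive = only one of the two criteria met; inactive = mean below 10% and not all replicates reach 10%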
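Assay system: SV40-immortalized XiGFP fibroblast cells, line 68-5-11; buffer or medium: DMEM plus 5-aza-dC sensitizer; compound: one concentration, pinned; timing: compounds 3 days, fix/stain 15 min at room temperature; benchmarks: positive control ellipticine, 6 µM final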
FGF22 binding – binders of human FGF22 protein, primary screen, FGF22 synaptogenesis inhibitor project, biophysical, thermal shift, single point; activity (Tm shift, normalised), % at 9.99 µM; 1.5% of 340,000 active; AID 651658, 2012; recombinant FGF22 thermal shift, SYPRO orange fluorescence; percent of sucrose octasulfate shift, DMSO zero;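 active = mean Tm shift, scaled 0 neutral to 100 positive control, at about 1.3% or above, every replicate too, limit read from the data; inconclusive = no clear call, values can overlap the other calls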
Target sequence (Q9HCT0 whole entry, looked up): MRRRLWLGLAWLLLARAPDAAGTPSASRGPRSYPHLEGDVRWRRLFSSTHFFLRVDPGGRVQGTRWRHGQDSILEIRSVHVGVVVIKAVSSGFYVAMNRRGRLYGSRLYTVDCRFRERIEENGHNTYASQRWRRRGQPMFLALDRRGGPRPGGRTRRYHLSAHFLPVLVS
A number is an active result; - = inactive; ? = inconclusive; . = not tested or not shown. Compounds with a hit are over-represented: about 3.3% of the library has one in this group of screens.

SMILES	Statin myotox sup	PglD inh	E-selectin induc	DENV2 CPE rescue	XiGFP reactiv	FGF22 binding
CCC(=O)NC(c1cccs1)c1cc([N+](=O)[O-])c2cccnc2c1O (stereo not given)	-	-	-	-	-	-
C/C(NC(=O)c1cccc(F)c1)=C1/C(=O)C[C@@H]2[C@H]1C2(C)C	128	.	.	.	.	.
C[C@H](CO)N1C[C@H](C)[C@@H](CN(C)C(=O)Nc2ccc(C(F)(F)F)cc2)Oc2c(NC(=O)C3CC3)cccc2C1=O	-	-	-	-	-	-
O=C(C[C@@H]1CC[C@@H]2[C@H](COC[C@H](O)CN2Cc2cccc(Cl)c2)O1)N1CCOCC1	-	-	-	103	-	-
C[C@H](CO)N1C[C@H](C)[C@H](CN(C)CC2CC2)Oc2c(NS(C)(=O)=O)cccc2C1=O	-	-	-	-	-	-
C[C@@H](NC(=O)C[C@H]1C=C[C@H](NC(=O)Nc2ccc3c(c2)OCO3)[C@H](CO)O1)c1ccccc1	-	-	-	-	-	-
Cc1ccc(F)cc1C(=O)N1CCCCC1c1cc(C(=O)NC(C)C)no1 (stereo not given)	-	-	-	56.1	-	-
COc1ccccc1-c1ccc(C2[C@H]3CNC[C@@H]2N3S(=O)(=O)c2ccc(C)cc2)cc1 (stereo not given in full)	.	.	-	-	-	.
Cc1cccc(/C=C(\c2nc3ccccc3[nH]2)S(=O)(=O)c2ccccc2)c1	77.9	.	-	-	-	-
O=C(CN1CCN(S(=O)(=O)c2ccc(Cl)cc2)CC1)Nc1ccc2c(c1)OCCO2	-	-	.	.	.	.
CC(=O)N(c1cc(C)ccc1C)c1ccccc1[N+](=O)[O-]	-	-	-	-	-	43.0
C[C@@H]1CCCCO[C@H](CN(C)C)[C@@H](C)CN([C@@H](C)CO)C(=O)c2cc(NC(=O)Cc3ccccc3)ccc2O1	-	-	-	?	-	-
C[C@H](CO)N1C[C@H](C)[C@H](CN(C)C(=O)NC2CCCC2)Oc2ncc(C3=CCCCC3)cc2C1=O	-	-	-	-	-	-
c1ccc(CSc2ccc(-c3cccs3)nn2)cc1	.	-	.	.	.	.
C/C(=N\NC(=O)c1ccccc1F)c1cccc(NC(=O)c2ccccc2)c1	.	-	-	-	-	-
C[C@H](CO)N1C[C@H](C)[C@@H](CN(C)S(=O)(=O)c2ccc(Cl)cc2)Oc2c(NC(=O)C3CCCCC3)cccc2C1=O	143	-	-	?	-	-
COc1ccc(NC(=S)Nc2cc(C(F)(F)F)ccc2F)cc1	.	.	.	-	-	44
Cc1cccc(C(=O)N2CCC(n3nnc4cc(F)ccc43)CC2)c1	134	-	.	.	.	.
O=C(C1CCCCC1)N1CC2(C1)[C@@H](c1ccccc1)[C@@H](CO)N2CC1CCCC1	.	.	-	69	-	.
CC(C)(C)NC(=O)C(c1ccc(-c2ccccc2)cc1)n1c(=O)c(-c2ccccc2)nc2ccccc21 (stereo not given)	.	.	-	-	-	-
COc1ccc2[nH]c(C)c(CCNC(=S)Nc3ccccc3OC)c2c1	.	.	-	-	-	43
COc1ccc(S(=O)(=O)N(C)C[C@H]2OCCCC[C@H](C)Oc3ccc(NC(=O)Cc4ccccc4)cc3C(=O)N([C@@H](C)CO)C[C@@H]2C)cc1	.	-	-	27	-	-
O=C(c1cnccn1)N1CC(=O)N2[C@H](C1)[C@@H](c1ccc(/C=C/c3ccccc3)cc1)[C@@H]2CO	.	.	-	-	-	-
COc1ccc(NC(=O)CCc2ccccc2)cc1S(=O)(=O)N1CCCCC1	-	-	.	-	140.7	-
Nc1nc(SCC(=O)O)[nH]c(=O)c1NC(=O)c1ccccc1F	-	-	.	-	-	43.0
SMILES	Statin myotox sup	PglD inh	E-selectin induc	DENV2 CPE rescue	XiGFP reactiv	FGF22 binding
C=CC[C@@H](CC(=O)N[C@@H](CO)Cc1ccccc1)C(=O)N[C@@H](COC(=O)[C@@H](CC=C)Cc1ccc(F)cc1)Cc1ccccc1	-	-	-	-	-	-
C[C@H](CO)N1C[C@H](C)[C@H](CN(C)C(=O)Nc2ccc3c(c2)OCO3)OCCCC[C@H](C)Oc2ccc(NS(=O)(=O)c3ccc(F)cc3)cc2C1=O	81	-	-	-	-	-
Cc1cc(=O)[nH]c(NN=C2CCC(C(C)(C)C)CC2)n1 (stereo not given)	.	.	.	-	-	44.0
C[n+]1ccccc1C1CCCC/C1=N\NC(N)=S (stereo not given)	-	.	.	-	-	43
CC(C)Nc1nc(SC(C)C(=O)Nc2ccccc2)nc(N(C)C)n1 (stereo not given)	-	-	-	-	-	-
O=C(COc1ccc2c(-c3ccccc3)cc(=O)oc2c1)NC1CCS(=O)(=O)C1 (stereo not given)	-	-	.	143.0	.	-
COc1ccccc1-c1cc(C(F)(F)F)nc(S(=O)(=O)CCCC(=O)N2CCOCC2)n1	90.2	-	.	.	.	.
CNC(=O)CC(=O)Nc1ccccc1C(=O)O	104.9	-	.	.	.	.
CCNC(=O)C[C@@H]1CC[C@@H]2[C@@H](COc3ccc(NC(=O)NC(C)C)cc3C(=O)N2C)O1	-	-	-	.	-	.
O=C(C[C@@H]1C=C[C@@H](NC(=O)c2ccncc2)[C@@H](CO)O1)Nc1ccc(-c2ccccc2)cc1	.	.	-	-	-	.
Cc1ccc(NC(=O)Cn2nnc(C(=O)NCc3ccc4c(c3)OCO4)c2N)cc1	-	-	.	-	-	-
Cc1occc1C(=O)N/N=C/C1=C(N2CCOCC2)C(=C/c2ccc(Cl)cc2Cl)/CC1	-	-	-	-	-	43.2
Cc1ccc(S(=O)(=O)Nc2ccc3c(c2)C(=O)N([C@@H](C)CO)C[C@@H](C)[C@@H](CN(C)S(=O)(=O)c2cn(C)cn2)OCCCC[C@H](C)O3)cc1	.	-	-	26	-	-
CC(=O)Nc1ccc2c(c1)CC(=O)N(C)C[C@H](C)[C@H](CN(C)C(=O)OC(C)(C)C)O2	.	.	.	.	-	.
CCS(=O)(=O)N[C@H]1C=C[C@H](CC(=O)Nc2ccccc2)O[C@H]1CO	.	.	-	-	-	.
COc1ccc(S(=O)(=O)N[C@H]2C=C[C@H](CC(=O)N3CCN(c4ccccc4)CC3)O[C@H]2CO)cc1	-	-	-	-	-	-
C[C@H](CO)N1C[C@H](C)[C@H](CN(C)Cc2ccc(C(F)(F)F)cc2)Oc2c(NS(C)(=O)=O)cccc2C1=O	-	-	-	-	-	-
CN1CCN(C(=O)C[C@@H]2C[C@@H]3c4cc(NC(=O)NC5CCCCC5)ccc4O[C@@H]3[C@@H](CO)O2)CC1	-	-	-	28.7	-	-
